Assays:
[1] = target: T1, 5-hydroxytryptamine receptor 1A (Rattus norvegicus, UniProt P19327); test: Ability to displace [3H]8-OH-DPAT from 5-hydroxytryptamine 1A receptor
T1 sequence (P19327 whole entry): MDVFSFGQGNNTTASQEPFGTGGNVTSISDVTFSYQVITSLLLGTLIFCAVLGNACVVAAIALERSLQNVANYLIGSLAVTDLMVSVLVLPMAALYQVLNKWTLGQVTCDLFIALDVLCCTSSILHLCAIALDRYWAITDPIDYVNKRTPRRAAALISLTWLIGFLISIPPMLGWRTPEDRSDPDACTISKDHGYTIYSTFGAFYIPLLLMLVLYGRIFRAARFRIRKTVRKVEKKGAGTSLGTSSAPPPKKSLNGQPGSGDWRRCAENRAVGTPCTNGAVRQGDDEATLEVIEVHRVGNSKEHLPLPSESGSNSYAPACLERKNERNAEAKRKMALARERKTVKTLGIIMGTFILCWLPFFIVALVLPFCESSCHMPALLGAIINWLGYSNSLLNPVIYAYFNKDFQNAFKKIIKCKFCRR
Outline: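 Rat hippocampal membranes, [3H]8-OH-DPAT radioligand. Ki from at least three competition experiments, each with 10–14 drug concentrations run in triplicate. Ki calculated with the Cheng–Prusoff equation.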

Rattus norvegicus [2] = organism: Rattus norvegicus; test: Dose Inducing behavioral syndrome(FBP: flat body posture) by the compound in reserpine pretreated rats.; format: functional
Outline: (§1)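 Male Wistar rats (260–300 g), groups of 6, given reserpine 1 mg/kg sc 18 h before test. Compounds given ip as 1% Tween 80 suspension. FBP and FT rated 0–3 in 45-s sessions every 3 min, starting 3 min after dosing. Score summed over 5 periods (max 15 per symptom). Mean ± SEM; Newman–Keuls test.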

Rattus norvegicus [3] = organism: Rattus norvegicus; test: Dose Inducing behavioral syndrome(FT: forepaw treading) by the compound in reserpine pretreated rats.; format: functional; outline: as §1
Rattus norvegicus [4] = organism: Rattus norvegicus; test: Effective dose of the required to inhibit symptoms produced by 8-OH-DPAT; format: functional
Outline: (§2)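 Reserpinized male Wistar rats (reserpine 1 mg/kg sc, 18 h before), groups of 6. Compound given ip in 1% Tween 80 60 min before 8-OH-DPAT 5 mg/kg sc. FBP/FT rated 0–3 at 3, 6, 9, 12 and 15 min after agonist, summed (max 15). Mean ± SEM; Newman–Keuls test; ED50 with range.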

Rattus norvegicus [5] = organism: Rattus norvegicus; test: Effect on 8-OH-DAPT- induced behavioral syndrome(FT: forepaw treading) by the compound in reserpine pretreated rats at a dose of 2.; format: functional
Rattus norvegicus [6] = organism: Rattus norvegicus; test: Effect on 8-OH-DAPT- induced behavioral syndrome(FBP: flat body posture) by the compound in reserpine pretreated rats at a dose of 2.; format: functional
Rattus norvegicus [7] = organism: Rattus norvegicus; test: Effect on 8-OH-DAPT- induced behavioral syndrome(FBP: flat body posture) by the compound in reserpine pretreated rats at a dose of 4.; format: functional; outline: as §2
Rattus norvegicus [8] = organism: Rattus norvegicus; test: Effect on 8-OH-DAPT- induced behavioral syndrome(FT: forepaw treading) by the compound in reserpine pretreated rats at a dose of 8.; format: functional; outline: as §2
Rattus norvegicus [9] = organism: Rattus norvegicus; test: Induction of behavioral syndrome(FT: forepaw treading) by the compound in reserpine pretreated rats at a dose of 2.; format: functional
Rattus norvegicus [10] = organism: Rattus norvegicus; test: Induction of behavioral syndrome(FT: forepaw treading) by the compound in reserpine pretreated rats at a dose of 4.; format: functional
Outline: (§3)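 Male Wistar rats (260–300 g) were given reserpine 1 mg/kg sc in saline 18 h before testing. Test compound was then given alone ip as a 1% Tween 80 suspension (2 mL/kg). FBP and FT were each scored 0–3 and summed (maximum 15). n=6 per group; mean ± SEM; Newman–Keuls test.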

Rattus norvegicus [11] = organism: Rattus norvegicus; test: Induction of behavioral syndrome(FT: forepaw treading) by the compound in reserpine pretreated rats at a dose of 8.; format: functional; outline: as §3
Rattus norvegicus [12] = organism: Rattus norvegicus; test: Effect on 8-OH-DAPT- induced behavioral syndrome(FBP: flat body posture) by the compound in reserpine pretreated rats at a dose of 8.; format: functional; outline: as §2
Rattus norvegicus [13] = organism: Rattus norvegicus; test: Induction of behavioral syndrome(FBP: flat body posture) by the compound in reserpine pretreated rats at a dose of 2.; format: functional; outline: as §1
Rattus norvegicus [14] = organism: Rattus norvegicus; test: Induction of behavioral syndrome(FBP: flat body posture) by the compound in reserpine pretreated rats at a dose of 4.; format: functional; outline: as §3
Rattus norvegicus [15] = organism: Rattus norvegicus; test: Induction of behavioral syndrome(FBP: flat body posture) by the compound in reserpine pretreated rats at a dose of 8.; format: functional; outline: as §3
Rattus norvegicus [16] = test: Induction of LLR(lower lip retraction) by the compound in rats at a dose of 8 mg/kg; format: functional
Outline: (§4)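 Male Wistar rats, groups of 6, given compound alone ip as 1% Tween 80 suspension. Lower incisor visibility scored 0/0.5/1 at 15, 30 and 45 min after dosing, summed (max 3 per rat). Mean ± SEM versus vehicle, Newman–Keuls test; ED50 with range.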

Rattus norvegicus [17] = test: Effect on 8-OH-DPAT-Induced LLR(lower lip retraction) in rats at a dose of 16 mg/kg; format: functional
Outline: (§5)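 Male Wistar rats, groups of 6. Compound given ip in 1% Tween 80 45 min before 8-OH-DPAT 1 mg/kg sc. Lower incisor visibility scored 0/0.5/1 at 15, 30 and 45 min after agonist, summed (max 3). Mean ± SEM; Newman–Keuls test; ED50 with range.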

Rattus norvegicus [18] = test: Effect on 8-OH-DPAT-Induced LLR(lower lip retraction) in rats at a dose of 4 mg/kg; format: functional; outline: as §5
Rattus norvegicus [19] = test: Effect on 8-OH-DPAT-Induced LLR(lower lip retraction) in rats at a dose of 8 mg/kg; format: functional; outline: as §5
Rattus norvegicus [20] = test: Induction of LLR(lower lip retraction) by the compound in rats at a dose of 4 mg/kg; format: functional; outline: as §4
Rattus norvegicus [21] = test: Induction of LLR(lower lip retraction) by the compound in rats at a dose of 16 mg/kg; format: functional; outline: as §4
Rattus norvegicus [22] = organism: Rattus norvegicus; test: Effect on 8-OH-DAPT- induced behavioral syndrome(FT: forepaw treading) by the compound in reserpine pretreated rats at a dose of 4.; format: functional; outline: as §2

Ki [1]: 8 nM
Compound: COc1ccccc1N1CCN(C2CCC(N3C(=O)c4ccccc4C3=O)CC2)CC1 (configuration not stated)
ED50 (Rattus norvegicus [2]): 6.3
ED50 (Rattus norvegicus [3]): 2.3 mg/kg
ED50 (Rattus norvegicus [4]): 7.5 mg/kg
FT mean score (Rattus norvegicus [5]): 6.2
FBP mean score (Rattus norvegicus [6]): 9.8
FBP mean score (Rattus norvegicus [7]): 8.8
FT mean score (Rattus norvegicus [8]): 1
FT mean score (Rattus norvegicus [9]): 0.1
FT mean score (Rattus norvegicus [10]): 0.2
FT mean score (Rattus norvegicus [11]): 0.2
FBP mean score (Rattus norvegicus [12]): 5.6
FBP mean score (Rattus norvegicus [13]): 0.1
FBP mean score (Rattus norvegicus [14]): 0.2
FBP mean score (Rattus norvegicus [15]): 0.2
LLR score (Rattus norvegicus [16]): 1
LLR score (Rattus norvegicus [17]): 0.6
LLR score (Rattus norvegicus [18]): 2
LLR score (Rattus norvegicus [19]): 1.5
LLR score (Rattus norvegicus [20]): 1.3
LLR score (Rattus norvegicus [21]): 1.2
FT mean score (Rattus norvegicus [22]): 4.2

— ChEMBL document CHEMBL1132488, “On the bioactive conformation of NAN-190 (1) and MP3022 (2), 5-HT(1A) receptor antagonists” (J Med Chem, 1999)
